Holding throughout (type): functional
Assay [1] concerns Human alphaherpesvirus 1. The assay can be described thus: Compound was tested for the concentration required to reduce HSV-1 (KOS) induced cytopathogenicity by 50% in primary rabbit kidney cell cultures. In general terms: Protection from cytopathic effect is a common read-out in antiviral testing.
Assay [2] has as its system HeLa. Put plainly: Compound was tested for the concentration required to cause a microscopically detectable alteration in normal cell morphology in HeLa cell cultures. The conditions noted are these: Homo sapiens, read-out: Min cytotoxic concentration. Put shortly:
(§1)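 Uninfected cell monolayers were run in parallel with the antiviral assays and exposed to compound for the same period as the infected cultures. The end point was the lowest concentration giving a microscopically detectable disruption of normal cell morphology.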

Assay [3] relates to Human alphaherpesvirus 2. Put plainly: Compound was tested for the concentration required to reduce HSV-2 (G) induced cytopathogenicity by 50% in primary rabbit kidney cell cultures.
A further assay relates to L1210. The assay can be described thus: Dose required to inhibit proliferation of L-1210 Cells by 50%. The following applies: Mus musculus, read-out: ID50 (the source's name). An outline of the steps:
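Inhibition of proliferation of murine leukemia L-1210 cells in exponential growth phase. ID50 is the dose inhibiting cell proliferation by 50%, given plus or minus standard deviation.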

For assay [4], the species on record is Oryctolagus cuniculus. The assay can be described thus: Compound was tested for the concentration required to cause a microscopically detectable alteration in normal cell morphology in primary rabbit kidney cell cultures. The following applies: read-out: Min cytotoxic concentration. An outline of the steps: as §1
The subject of assay [5] is Coxsackievirus B4. The assay can be described thus: Compound was tested for the concentration required to reduce coxsackie virus B4 induced cytopathogenicity by 50% in HeLa cell cultures. The conditions noted are these: Enterovirus B.
Assay [6] deals with Human respirovirus 3. Put plainly: Compound was tested for the concentration required to reduce parainfluenza virus type 3 induced cytopathogenicity by 50% in Vero cell cultures.
In a further assay the test system is Poliovirus 1. The assay can be described thus: Concentration required to reduce polio virus type 1 induced cytopathogenicity by 50% in HeLa cell cultures. The following applies: Enterovirus C.
Assay [7] deals with Vero. Put plainly: Compound was tested for the concentration required to cause a microscopically detectable alteration in normal cell morphology in Vero cell cultures. The following applies: Chlorocebus sabaeus, read-out: Min cytotoxic concentration. An outline of the steps: as §1
Assay [8] has as its system Mammalian orthoreovirus 1. The assay can be described thus: Compound was tested for the concentration required to reduce reovirus type 1 induced cytopathogenicity by 50% in Vero cell cultures.
In assay [9] the test system is Vesicular stomatitis virus. Put plainly: Compound was tested for the concentration required to reduce vesicular stomatitis virus induced cytopathogenicity by 50% in HeLa cell cultures.
Assay [10] deals with Vesicular stomatitis virus. The assay can be described thus: Compound was tested for the concentration required to reduce vesicular stomatitis virus induced cytopathogenicity by 50% in primary rabbit kidney cell cultures.
Assay [11] concerns Coxsackievirus B4. The assay can be described thus: Compound was tested for the concentration required to reduce coxsackie virus B4 induced cytopathogenicity by 50% in Vero cell cultures. The following applies: Enterovirus B.
The subject of assay [12] is Sindbis virus. The assay can be described thus: Compound was tested for the concentration required to reduce sindbis virus induced cytopathogenicity by 50% in Vero cell cultures.
Assay [13] deals with Human alphaherpesvirus 1. Put plainly: Concentration required to reduce HSV-1 (KOS) induced cytopathogenicity by 50% in primary rabbit kidney cell cultures.
The test system of assay [14] is HeLa. The assay can be described thus: Concentration required to cause a microscopically detectable alteration in cell morphology in HeLa cell cultures. The conditions noted are these: Homo sapiens, read-out: Min cytotoxic concentration. Put shortly: as §1
The test system of assay [15] is Human alphaherpesvirus 2. The assay can be described thus: Concentration required to reduce HSV-2 (G) induced cytopathogenicity by 50% in primary rabbit kidney cell cultures.
Assay [16] is filed under the species Oryctolagus cuniculus. Put plainly: Concentration required to cause a microscopically detectable alteration in cell morphology in primary rabbit kidney cell cultures. The conditions noted are these: read-out: Min cytotoxic concentration. Put shortly:
as §1

For assay [17], the system named is Coxsackievirus B4. The assay can be described thus: Concentration required to reduce coxsackie virus B4 induced cytopathogenicity by 50% in vero cell cultures. The following applies: Enterovirus B.
The test system of assay [18] is Coxsackievirus B4. Put plainly: Concentration required to reduce coxsackie virus 4 induced cytopathogenicity by 50% in HeLa cell cultures. The following applies: Enterovirus B.
The test system of assay [19] is Human respirovirus 3. The assay can be described thus: Concentration required to reduce parainfluenza virus type 3 induced cytopathogenicity by 50% in vero cell cultures.
The test system of assay [20] is Vero. Put plainly: Concentration required to cause a microscopically detectable alteration in cell morphology in vero cell cultures. The following applies: Chlorocebus sabaeus, read-out: Min cytotoxic concentration. An outline of the steps: as §1
Assay [21] has as its system Sindbis virus. The assay can be described thus: Concentration required to reduce sindbis virus induced cytopathogenicity by 50% in vero cell cultures.
Assay [22] relates to Vesicular stomatitis virus. Put plainly: Concentration required to reduce vesicular stomatitis virus induced cytopathogenicity by 50% in primary rabbit kidney cell cultures.
In assay [23] the test system is Mammalian orthoreovirus 1. The assay can be described thus: Concentration required to reduce reovirus type 1 induced cytopathogenicity by 50% in vero cell cultures.
Assay [24] concerns Vesicular stomatitis virus. The assay can be described thus: Concentration required to reduce vesicular stomatitis virus induced cytopathogenicity by 50% in HeLa cell cultures.

In brackets after ≈: the same amount, converted by molar mass.

For the compound `Nc1ncnc2c1ncn2C[C@@H](O)CO`, the MIC was above 400 µg/mL with Human alphaherpesvirus 1 [1]; above 400 µg/mL against Human alphaherpesvirus 2 [3]; above 400 µg/mL in the assay with Coxsackievirus B4 [5]; 20 µg/mL (≈ 95.6 µM) against Human respirovirus 3 [6]; above 400 µg/mL against Poliovirus 1; 70 µg/mL (≈ 335 µM) in [8]. For the same compound, the MIC was 10 µg/mL (≈ 47.8 µM) in [9], 10 µg/mL (≈ 47.8 µM) in assay [10], 400 µg/mL (≈ 1910 µM) against Coxsackievirus B4 [11] and above 400 µg/mL in the assay with Sindbis virus [12]. The figures for the MCC in the assay with HeLa [2], in the assay listed under Oryctolagus cuniculus [4] and in the assay with Vero [7] were above 400 µg/mL, at least 400 µg/mL and above 400 µg/mL, respectively. In addition, in the assay with L1210, the IC50 was 170 µg/mL (≈ 813 µM).

For `Nc1ncnc2c1c(I)cn2[C@@H]1O[C@H](CO)[C@@H](O)[C@H]1O` [IODOTUBERCIDIN], the MIC with Human alphaherpesvirus 1 [13] was 0.02 µg/mL (≈ 0.051 µM); with Human alphaherpesvirus 2 [15], above 1 µg/mL; against Coxsackievirus B4 [17], above 0.4 µg/mL; in the assay with Coxsackievirus B4 [18], above 0.4 µg/mL; with Human respirovirus 3 [19], above 0.4 µg/mL; in the assay with Poliovirus 1, above 0.4 µg/mL. Moreover, the MIC (with Sindbis virus [21]; in assay [22]; in assay [23]; in [24]) was above 0.4 µg/mL in each case. The MCC in the assay with HeLa [14], in the assay listed under Oryctolagus cuniculus [16] and in the assay with Vero [20] was 1 µg/mL throughout. The IC50 with L1210 was 1.25 µg/mL (≈ 3.19 µM).

For the compound `Nc1ncnc2c1c(Cl)c(Cl)n2C1O[C@H](CO)[C@@H](O)[C@H]1O` (stereo partly drawn), the MIC was above 40 µg/mL in the assay with Human alphaherpesvirus 1 [13]; above 40 µg/mL with Human alphaherpesvirus 2 [15]; above 10 µg/mL in the assay with Coxsackievirus B4 [17]; above 10 µg/mL with Coxsackievirus B4 [18]; above 10 µg/mL with Human respirovirus 3 [19]; above 10 µg/mL with Poliovirus 1. For the same compound, the MIC in the assay with Sindbis virus [21] was above 10 µg/mL; in assay [22] it was above 40 µg/mL; in assay [23], above 10 µg/mL; in assay [24], above 10 µg/mL. Also, the MCC with HeLa [14], in the assay filed under Oryctolagus cuniculus [16] and with Vero [20] was 40 µg/mL each time. The IC50 in the assay with L1210 was found to be 10.1 µg/mL (≈ 30.1 µM).

As for `NC(=O)c1cn([C@@H]2O[C@H](CO)[C@@H](O)[C@H]2O)c2ncnc(N)c12` [SANGIVAMYCIN], the MIC against Human alphaherpesvirus 1 [13] was 0.07 µg/mL (≈ 0.226 µM); with Human alphaherpesvirus 2 [15] it was 0.07 µg/mL (≈ 0.226 µM); against Coxsackievirus B4 [17], 0.02 µg/mL (≈ 0.0647 µM); in the assay on Coxsackievirus B4 [18] it was above 0.04 µg/mL; against Human respirovirus 3 [19], 0.02 µg/mL (≈ 0.0647 µM); in the assay on Poliovirus 1, 0.07 µg/mL (≈ 0.226 µM). Further, the MIC against Sindbis virus [21] is 0.2 µg/mL (≈ 0.647 µM); in [22], 0.02 µg/mL (≈ 0.0647 µM); in assay [23], above 0.1 µg/mL; in assay [24], 0.04 µg/mL (≈ 0.129 µM). For the same compound, the MCC is 0.4 µg/mL with HeLa [14], above 10 µg/mL in the assay listed under Oryctolagus cuniculus [16] and 0.4 µg/mL in the assay with Vero [20]. The IC50 in the assay with L1210 amounted to 0.019 µg/mL (≈ 0.0614 µM).

For `Nc1ncnc2c1c(CCCO)cn2C1O[C@H](CO)[C@@H](O)[C@H]1O` (stereo partly drawn), the MIC in the assay with Human alphaherpesvirus 1 [13] was 7 µg/mL (≈ 21.6 µM); against Human alphaherpesvirus 2 [15] it was above 10 µg/mL; against Coxsackievirus B4 [17], 7 µg/mL (≈ 21.6 µM); against Coxsackievirus B4 [18], 7 µg/mL (≈ 21.6 µM); in the assay with Human respirovirus 3 [19] it was 2 µg/mL (≈ 6.17 µM); against Poliovirus 1, 7 µg/mL (≈ 21.6 µM). The MIC was above 10 µg/mL against Sindbis virus [21], 7 µg/mL (≈ 21.6 µM) in [22], 2 µg/mL (≈ 6.17 µM) in assay [23] and 2 µg/mL (≈ 6.17 µM) in assay [24]. The values for the MCC in the assay on HeLa [14], in the assay filed under Oryctolagus cuniculus [16] and in the assay with Vero [20] were 40 µg/mL, above 40 µg/mL and 40 µg/mL, respectively. Moreover, in the assay on L1210, the IC50 is 1.28 µg/mL (≈ 3.95 µM).

With `CCCCc1cn(C2O[C@H](CO)[C@@H](O)[C@H]2O)c2ncnc(N)c12` (stereo partly drawn), the MIC against Human alphaherpesvirus 1 [13] is above 40 µg/mL; in the assay on Human alphaherpesvirus 2 [15] it was above 40 µg/mL; in the assay with Coxsackievirus B4 [17], above 40 µg/mL; against Coxsackievirus B4 [18], above 40 µg/mL; against Human respirovirus 3 [19], 20 µg/mL (≈ 62 µM); in the assay with Poliovirus 1, above 40 µg/mL. Moreover, the MIC (in the assay on Sindbis virus [21]; in assay [22]; in assay [23]; in assay [24]) was above 40 µg/mL in each case. The MCC is above 40 µg/mL in the assay on HeLa [14], 40 µg/mL in the assay filed under Oryctolagus cuniculus [16] and above 100 µg/mL with Vero [20]. The IC50 with L1210 worked out at 81.6 µg/mL (≈ 253 µM).

Consider `Nc1ncnc2c1c(Br)c(Br)n2C1O[C@H](CO)[C@@H](O)[C@H]1O` (stereo partly drawn), for which the MIC in the assay with Human alphaherpesvirus 1 [13] was above 100 µg/mL; in the assay with Human alphaherpesvirus 2 [15], above 40 µg/mL; against Coxsackievirus B4 [17], 10 µg/mL (≈ 23.6 µM); in the assay with Coxsackievirus B4 [18] it was above 10 µg/mL; in the assay on Human respirovirus 3 [19], above 10 µg/mL; in the assay on Poliovirus 1, above 10 µg/mL. For the same compound, the MIC was above 10 µg/mL in the assay on Sindbis virus [21], above 40 µg/mL in [22], 10 µg/mL (≈ 23.6 µM) in [23] and above 10 µg/mL in assay [24]. In addition, the MCC with HeLa [14] came out at 40 µg/mL; in the assay filed under Oryctolagus cuniculus [16] it was 100 µg/mL; with Vero [20], 40 µg/mL. Further, the IC50 in the assay with L1210 was determined as 2.31 µg/mL (≈ 5.45 µM).

These data come from ChEMBL document CHEMBL1122581, “Antiviral activity of C-5 substituted tubercidin analogues” (1984).
